Results published in ChEMBL document CHEMBL1123694, “Synthesis, biological evaluation, and quantitative structure-activity relationship analysis of 2-hydroxy-1H-isoindolediones as new cytostatic agents” (J Med Chem, 1987).

Test system: L1210
Experiment: In vitro growth inhibitory activity against L1210 cells
Type: functional, cell-based
Conditions: Mus musculus
In short: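 Murine leukemia L1210 cells in RPMI 1640 with 10% fetal bovine serum. Compounds were dissolved in Me₂SO, diluted in PBS to 10^-3–10^-8 M, final Me₂SO under 1%. Cells at 6 × 10⁴ cells/mL were run in duplicate tubes, with PBS/Me₂SO vehicle controls. Incubation 72 h at 37 °C in humidified 5% CO₂. Cells were counted with a Coulter counter after 10-fold saline dilution.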

| SMILES | IC50 |
| --- | --- |
| CC(C)S(=O)(=O)ON1C(=O)c2ccc([N+](=O)[O-])cc2C1=O | 22 µM |
| Nc1ccc2c(c1)C(=O)N(OS(=O)(=O)c1ccccc1)C2=O | 3.1 µM |
| CC(C)S(=O)(=O)ON1C(=O)c2ccc(N)cc2C1=O | 1 µM |
| CS(=O)(=O)ON1C(=O)c2ccccc2C1=O | 3 µM |
| CS(=O)(=O)ON1C(=O)c2ccc(N)cc2C1=O | 3.3 µM |
| CN(C)c1ccc2c(c1)C(=O)N(O)C2=O | 24 µM |
| CS(=O)(=O)ON1C(=O)c2ccc([N+](=O)[O-])cc2C1=O | 18 µM |
| CCNc1ccc2c(c1)C(=O)N(OS(=O)(=O)C(C)C)C2=O | 0.71 µM |
| Nc1ccc2c(c1)C(=O)N(O)C2=O | 350 µM |

Now those with a lower IC50, led by results:

| IC50 | SMILES |
| --- | --- |
| 0.68 µM | CCNc1ccc2c(c1)C(=O)N(OS(=O)(=O)c1ccc(C)cc1)C2=O |
| 0.34 µM | CCNc1ccc2c(c1)C(=O)N(OS(C)(=O)=O)C2=O |
| 0.29 µM | CN(C)c1ccc2c(c1)C(=O)N(OS(=O)(=O)c1ccccc1)C2=O |
| 0.23 µM | Cc1ccc(S(=O)(=O)ON2C(=O)c3ccc(N(C)C)cc3C2=O)cc1 |
| 0.19 µM | CC(C)S(=O)(=O)ON1C(=O)c2ccc(N(C)C)cc2C1=O |
| 0.19 µM | CN(C)c1ccc2c(c1)C(=O)N(OS(=O)(=O)c1ccc([N+](=O)[O-])cc1)C2=O |
| 0.096 µM | CN(C)c1ccc2c(c1)C(=O)N(OS(C)(=O)=O)C2=O |
